Data from ChEMBL document CHEMBL4020721 (Eur J Med Chem, 2017).

Columns and labels:
[1] = tested on: NCI-H1993; test: Growth inhibition of human NCI-H1993 cells after 72 hrs by CCK-8 assay; assay type: functional, cell-based; conditions: nci-h1993
[2] = Intrinsic clearance in rat liver microsomes assessed per mg protein at 1 uM preincubated for 5 mins followed by NADPH addition measured after 5 to 30 mins by LC-MS/MS analysis; assay type: ADME, microsome; conditions: read-out: CLH
In short: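 Microsomes (0.5 mg/ml) with 1 µM compound were preincubated 5 min at 37°C in 100 mM phosphate buffer pH 7.4, then started with 1 mM NADPH. Samples were taken at 0, 5, 10 and 30 min, quenched with acetonitrile/tinidazole and run by LC-MS/MS. CLint = k / microsomal protein concentration. Midazolam was the positive control.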

[3] = Drug recovery in human liver microsomes at 1 uM measured after 30 mins by LC-MS/MS analysis; assay type: ADME, microsome; conditions: liver microsomes, read-out: Drug recovery
In short: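 Liver microsomes (0.5 mg/ml) were incubated with 1 µM compound at 37°C in 100 mM phosphate buffer pH 7.4 without NADPH for 30 min. Reactions were quenched with acetonitrile/tinidazole internal standard and analysed by LC-MS/MS. Recovery (%) was taken from the compound/internal standard peak area ratio.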

[4] = target: CYP2C9 (Homo sapiens, UniProt P11712); test: Reversible inhibition of CYP2C9 in human liver microsomes at 10 uM after 20 mins by in presence of NADPH LC-MS/MS analysis; assay type: ADME; conditions: liver microsomes
[5] = target: CYP3A4 (Homo sapiens, UniProt P08684); test: Time dependent irreversible inhibition of CYP3A4 in human liver microsomes at 10 uM preincubated with compound followed by NADPH addition by LC-MS/MS analysis; assay type: ADME; conditions: liver microsomes
In short: (§1)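 HLM (0.2 mg/ml) with 10 µM compound were preincubated 0, 5, 10 or 20 min at 37°C with 1 mM NADPH or PBS. Substrate cocktail (halved concentrations) plus NADPH was then added for 10 min. Metabolites were measured by LC-MS/MS. Kobs is the slope of relative activity versus preincubation time.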

[6] = target: T1, CYP1A2 (Homo sapiens, UniProt P05177); test: Time dependent irreversible inhibition of CYP1A2 in human liver microsomes at 10 uM preincubated with compound followed by NADPH addition by LC-MS/MS analysis; assay type: ADME; conditions: liver microsomes; in short: as §1
T1 sequence (P05177 whole entry): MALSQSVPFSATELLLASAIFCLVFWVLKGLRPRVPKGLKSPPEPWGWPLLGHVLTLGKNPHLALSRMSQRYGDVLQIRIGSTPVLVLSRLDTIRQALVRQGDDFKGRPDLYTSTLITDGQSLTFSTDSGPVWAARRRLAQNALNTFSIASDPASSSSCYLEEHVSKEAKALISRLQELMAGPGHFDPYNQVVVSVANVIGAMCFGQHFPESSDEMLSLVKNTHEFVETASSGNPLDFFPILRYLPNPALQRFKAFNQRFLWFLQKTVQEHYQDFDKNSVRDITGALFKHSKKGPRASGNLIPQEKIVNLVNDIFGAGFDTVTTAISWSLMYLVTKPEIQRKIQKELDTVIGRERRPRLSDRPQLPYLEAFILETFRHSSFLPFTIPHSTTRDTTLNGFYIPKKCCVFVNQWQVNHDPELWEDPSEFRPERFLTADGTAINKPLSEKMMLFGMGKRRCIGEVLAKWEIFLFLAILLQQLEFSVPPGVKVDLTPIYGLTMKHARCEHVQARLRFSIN

[7] = AUC (0 to 24 hrs) in Sprague-Dawley rat plasma at 6 mg/kg, po by UPLC-MS/MS analysis; assay type: ADME, organism-based; set-up: dose 6 mg/kg, time < 24 hr, route oral
In short: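 Male Sprague-Dawley rats (180-220 g) were fasted overnight with free access to water. Dosing was intravenous (n=2) or oral at 6 mg/kg (n=3). Heparinized blood was drawn from 0 to 1440 min. Plasma was frozen at -20°C, then precipitated with acetonitrile containing internal standard, centrifuged and analysed by UPLC-MS/MS.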

[8] = target: Tyrosine-protein kinase receptor UFO (Homo sapiens, UniProt P30530); test: Inhibition of Axl (unknown origin) using FAM-labeled peptide as substrate preincubated for 5 to 10 mins followed by substrate/ATP addition measured after 30 to 60 mins by mobility shift assay
In short: (§2)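 Caliper mobility-shift assay with FAM-labeled peptide substrate. Buffer: 50 mM HEPES pH 7.5, 0.0015% Brij-35, 10 mM MgCl2, 2 mM DTT, with kinase-specific enzyme levels. […] Incubation was 30-60 min at 28°C, stopped with EDTA buffer. Read-out was % conversion.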

[9] = target: Mast/stem cell growth factor receptor Kit (Homo sapiens, UniProt P10721); test: Inhibition of c-Kit (unknown origin) using FAM-labeled peptide as substrate preincubated for 5 to 10 mins followed by substrate/ATP addition measured after 30 to 60 mins by mobility shift assay; in short: as §2
[10] = target: Platelet-derived growth factor receptor beta (Homo sapiens, UniProt P09619); test: Inhibition of PDGFRbeta (unknown origin) using FAM-labeled peptide as substrate preincubated for 5 to 10 mins followed by substrate/ATP addition measured after 30 to 60 mins by mobility shift assay; in short: as §2
[11] = target: Proto-oncogene tyrosine-protein kinase receptor Ret (Homo sapiens, UniProt P07949); test: Inhibition of RET (unknown origin) using FAM-labeled peptide as substrate preincubated for 5 to 10 mins followed by substrate/ATP addition measured after 30 to 60 mins by mobility shift assay; in short: as §2
[12] = target: Receptor tyrosine-protein kinase erbB-4 (Homo sapiens, UniProt Q15303); test: Inhibition of ERBB4 (unknown origin) using FAM-labeled peptide as substrate preincubated for 5 to 10 mins followed by substrate/ATP addition measured after 30 to 60 mins by mobility shift assay; in short: as §2
[13] = target: Proto-oncogene tyrosine-protein kinase Src (Homo sapiens, UniProt P12931); test: Inhibition of c-Src (unknown origin) using FAM-labeled peptide as substrate preincubated for 5 to 10 mins followed by substrate/ATP addition measured after 30 to 60 mins by mobility shift assay; in short: as §2
[14] = target: Tyrosine-protein kinase ABL1 (Homo sapiens, UniProt P00519); test: Inhibition of ABL (unknown origin) using FAM-labeled peptide as substrate preincubated for 5 to 10 mins followed by substrate/ATP addition measured after 30 to 60 mins by mobility shift assay; in short: as §2
[15] = target: Ephrin type-A receptor 2 (Homo sapiens, UniProt P29317); test: Inhibition of EPHA2 (unknown origin) using FAM-labeled peptide as substrate preincubated for 5 to 10 mins followed by substrate/ATP addition measured after 30 to 60 mins by mobility shift assay; in short: as §2
[16] = tested on: Mus musculus; test: Toxicity in BALB/c athymic nude mouse xenografted with human SNU5 cells assessed as apparent toxicity parameters at 0.3 to 3 mg/kg, po administered once daily for 2 weeks; assay type: organism-based; conditions: in vivo, 336 h
In short: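 Female/male BALB/c nude mice (5-6 weeks, SPF). NCI-H1993 cells (7×10^6 in 140 µL) or SNU-5 cells (6×10^6 in 200 µL) injected s.c. into the right flank. Dosing started at mean tumour volume 150-250 mm³ (NCI-H1993) or 100-200 mm³ (SNU-5). Randomized, n = 7 (NCI-H1993) or 6 (SNU-5) per group. Oral dosing once daily; vehicle controls. Body weight and signs of toxicity monitored during treatment.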

Sequence of Receptor tyrosine-protein kinase erbB-4 (Q15303 whole entry): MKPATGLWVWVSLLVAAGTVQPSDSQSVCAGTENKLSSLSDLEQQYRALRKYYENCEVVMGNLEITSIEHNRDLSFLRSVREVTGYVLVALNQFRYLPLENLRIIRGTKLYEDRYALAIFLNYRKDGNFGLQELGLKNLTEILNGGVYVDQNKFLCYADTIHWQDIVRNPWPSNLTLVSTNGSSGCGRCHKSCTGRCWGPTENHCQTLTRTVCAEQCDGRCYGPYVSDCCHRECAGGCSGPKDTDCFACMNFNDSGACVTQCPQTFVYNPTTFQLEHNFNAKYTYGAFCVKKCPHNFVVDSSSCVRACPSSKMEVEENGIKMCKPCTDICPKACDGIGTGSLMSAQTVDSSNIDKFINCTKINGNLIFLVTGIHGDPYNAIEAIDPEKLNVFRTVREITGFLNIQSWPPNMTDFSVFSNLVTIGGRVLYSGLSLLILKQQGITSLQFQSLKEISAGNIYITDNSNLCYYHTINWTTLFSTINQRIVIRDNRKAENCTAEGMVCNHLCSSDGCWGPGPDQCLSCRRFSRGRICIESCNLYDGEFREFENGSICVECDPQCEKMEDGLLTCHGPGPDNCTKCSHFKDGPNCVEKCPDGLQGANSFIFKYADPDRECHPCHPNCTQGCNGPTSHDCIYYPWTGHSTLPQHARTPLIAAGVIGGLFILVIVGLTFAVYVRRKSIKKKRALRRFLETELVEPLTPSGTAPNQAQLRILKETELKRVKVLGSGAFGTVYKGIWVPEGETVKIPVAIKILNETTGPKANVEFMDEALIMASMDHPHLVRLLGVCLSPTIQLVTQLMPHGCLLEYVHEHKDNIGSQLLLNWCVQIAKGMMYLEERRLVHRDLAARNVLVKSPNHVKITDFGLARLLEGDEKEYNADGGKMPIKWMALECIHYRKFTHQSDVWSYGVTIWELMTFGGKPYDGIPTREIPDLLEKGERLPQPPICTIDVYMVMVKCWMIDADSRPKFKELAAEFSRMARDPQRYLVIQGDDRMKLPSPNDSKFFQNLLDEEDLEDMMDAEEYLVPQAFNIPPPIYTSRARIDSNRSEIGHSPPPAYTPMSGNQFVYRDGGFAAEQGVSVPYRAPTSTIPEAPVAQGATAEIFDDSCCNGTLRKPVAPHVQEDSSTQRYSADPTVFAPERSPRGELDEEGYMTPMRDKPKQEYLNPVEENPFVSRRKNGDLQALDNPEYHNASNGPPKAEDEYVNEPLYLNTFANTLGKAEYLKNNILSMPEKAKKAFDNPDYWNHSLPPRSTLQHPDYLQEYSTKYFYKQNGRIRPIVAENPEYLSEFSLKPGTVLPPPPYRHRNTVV
Sequence of Proto-oncogene tyrosine-protein kinase receptor Ret (P07949 whole entry): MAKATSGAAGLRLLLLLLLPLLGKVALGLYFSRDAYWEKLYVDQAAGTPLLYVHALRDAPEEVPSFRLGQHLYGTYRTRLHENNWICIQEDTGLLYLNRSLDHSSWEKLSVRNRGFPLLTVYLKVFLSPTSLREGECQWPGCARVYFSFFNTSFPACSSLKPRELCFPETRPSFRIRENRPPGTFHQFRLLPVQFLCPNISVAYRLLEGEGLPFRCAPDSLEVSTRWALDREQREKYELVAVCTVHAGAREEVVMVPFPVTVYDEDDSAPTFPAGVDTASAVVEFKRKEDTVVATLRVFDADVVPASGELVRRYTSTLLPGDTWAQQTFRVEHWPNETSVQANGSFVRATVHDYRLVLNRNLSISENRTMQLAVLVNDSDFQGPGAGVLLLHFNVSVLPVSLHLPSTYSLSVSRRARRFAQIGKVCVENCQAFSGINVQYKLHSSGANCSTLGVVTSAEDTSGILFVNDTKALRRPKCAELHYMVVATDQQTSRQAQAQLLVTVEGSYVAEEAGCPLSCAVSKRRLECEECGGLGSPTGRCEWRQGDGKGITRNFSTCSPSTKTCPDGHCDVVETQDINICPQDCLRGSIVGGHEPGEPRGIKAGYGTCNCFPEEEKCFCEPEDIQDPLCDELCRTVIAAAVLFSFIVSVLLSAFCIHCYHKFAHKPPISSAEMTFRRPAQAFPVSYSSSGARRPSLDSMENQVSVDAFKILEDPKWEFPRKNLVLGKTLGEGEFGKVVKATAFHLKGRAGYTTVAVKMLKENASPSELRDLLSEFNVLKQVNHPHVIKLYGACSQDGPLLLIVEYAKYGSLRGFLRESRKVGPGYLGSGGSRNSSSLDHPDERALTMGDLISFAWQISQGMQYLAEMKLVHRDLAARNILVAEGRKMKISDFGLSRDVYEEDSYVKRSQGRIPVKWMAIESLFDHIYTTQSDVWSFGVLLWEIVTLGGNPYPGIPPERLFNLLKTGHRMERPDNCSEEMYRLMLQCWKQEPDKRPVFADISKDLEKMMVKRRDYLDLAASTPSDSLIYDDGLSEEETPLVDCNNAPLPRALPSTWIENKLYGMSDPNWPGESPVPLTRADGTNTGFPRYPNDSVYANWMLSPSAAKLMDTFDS
Sequence of Tyrosine-protein kinase receptor UFO (P30530 whole entry): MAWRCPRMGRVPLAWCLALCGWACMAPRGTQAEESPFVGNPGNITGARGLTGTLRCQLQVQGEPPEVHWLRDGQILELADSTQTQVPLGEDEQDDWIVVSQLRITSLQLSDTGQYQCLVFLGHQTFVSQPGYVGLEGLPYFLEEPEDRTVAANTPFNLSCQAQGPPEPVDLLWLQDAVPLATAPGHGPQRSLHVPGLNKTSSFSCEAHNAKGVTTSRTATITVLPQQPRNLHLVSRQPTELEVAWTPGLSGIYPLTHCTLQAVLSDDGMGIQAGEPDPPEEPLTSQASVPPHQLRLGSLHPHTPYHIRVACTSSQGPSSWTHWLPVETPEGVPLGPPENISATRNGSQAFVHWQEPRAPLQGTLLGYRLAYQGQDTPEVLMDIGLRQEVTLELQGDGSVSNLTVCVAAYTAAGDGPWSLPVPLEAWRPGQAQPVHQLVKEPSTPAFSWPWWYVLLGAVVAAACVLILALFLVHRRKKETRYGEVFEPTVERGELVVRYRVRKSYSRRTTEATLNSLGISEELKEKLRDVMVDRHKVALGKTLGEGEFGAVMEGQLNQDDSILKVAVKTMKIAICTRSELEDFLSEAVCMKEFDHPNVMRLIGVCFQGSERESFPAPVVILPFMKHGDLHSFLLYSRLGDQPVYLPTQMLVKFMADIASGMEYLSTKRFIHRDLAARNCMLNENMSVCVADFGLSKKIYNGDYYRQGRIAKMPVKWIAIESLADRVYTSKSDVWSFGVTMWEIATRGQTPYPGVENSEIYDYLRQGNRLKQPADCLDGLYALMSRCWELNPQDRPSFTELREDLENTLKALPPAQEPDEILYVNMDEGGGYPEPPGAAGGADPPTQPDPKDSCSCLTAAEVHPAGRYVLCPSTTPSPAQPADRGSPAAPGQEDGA
Sequence of Ephrin type-A receptor 2 (P29317 whole entry): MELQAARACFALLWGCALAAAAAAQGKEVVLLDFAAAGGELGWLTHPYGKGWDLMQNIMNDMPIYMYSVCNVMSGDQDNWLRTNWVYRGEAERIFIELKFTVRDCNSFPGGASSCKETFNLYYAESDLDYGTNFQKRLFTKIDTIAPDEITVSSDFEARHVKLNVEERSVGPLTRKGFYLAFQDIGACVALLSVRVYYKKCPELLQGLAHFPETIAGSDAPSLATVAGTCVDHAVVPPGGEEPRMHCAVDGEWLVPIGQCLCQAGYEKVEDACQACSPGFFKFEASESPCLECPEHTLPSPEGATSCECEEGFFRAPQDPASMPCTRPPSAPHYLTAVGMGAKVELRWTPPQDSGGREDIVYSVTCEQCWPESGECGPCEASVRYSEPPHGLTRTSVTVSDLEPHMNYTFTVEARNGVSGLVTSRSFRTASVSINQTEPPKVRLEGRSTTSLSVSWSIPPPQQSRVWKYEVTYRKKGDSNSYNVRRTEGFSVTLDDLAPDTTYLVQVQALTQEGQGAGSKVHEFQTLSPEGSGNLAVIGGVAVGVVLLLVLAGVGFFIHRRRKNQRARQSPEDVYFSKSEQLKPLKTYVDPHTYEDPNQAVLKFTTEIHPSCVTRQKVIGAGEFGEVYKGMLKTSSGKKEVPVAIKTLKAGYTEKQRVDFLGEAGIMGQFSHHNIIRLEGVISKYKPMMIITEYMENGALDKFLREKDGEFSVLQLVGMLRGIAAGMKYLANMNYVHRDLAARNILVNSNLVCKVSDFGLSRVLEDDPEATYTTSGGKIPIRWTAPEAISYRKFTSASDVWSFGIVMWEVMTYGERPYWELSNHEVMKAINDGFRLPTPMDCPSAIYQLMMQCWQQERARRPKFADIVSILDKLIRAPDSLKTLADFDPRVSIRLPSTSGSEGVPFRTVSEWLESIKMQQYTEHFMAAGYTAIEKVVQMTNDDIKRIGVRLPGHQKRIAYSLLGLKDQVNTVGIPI
Sequence of CYP3A4 (P08684 whole entry): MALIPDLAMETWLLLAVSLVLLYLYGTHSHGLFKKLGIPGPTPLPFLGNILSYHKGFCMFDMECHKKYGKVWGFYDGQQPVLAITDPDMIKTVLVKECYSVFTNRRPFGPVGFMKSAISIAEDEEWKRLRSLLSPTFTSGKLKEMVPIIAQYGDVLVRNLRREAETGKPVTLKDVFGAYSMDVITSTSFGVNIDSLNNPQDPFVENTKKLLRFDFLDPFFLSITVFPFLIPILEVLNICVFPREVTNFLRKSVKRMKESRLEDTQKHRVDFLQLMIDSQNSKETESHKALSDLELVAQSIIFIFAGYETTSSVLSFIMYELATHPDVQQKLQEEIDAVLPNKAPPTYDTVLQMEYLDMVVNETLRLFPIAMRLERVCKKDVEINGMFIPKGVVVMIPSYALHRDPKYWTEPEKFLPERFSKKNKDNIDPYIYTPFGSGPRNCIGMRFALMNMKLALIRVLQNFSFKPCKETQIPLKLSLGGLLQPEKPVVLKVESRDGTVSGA

IC50 [1]: 0.0011 µM
microsomal CLint at 1 µM [2]: 5 µL/min/mg
remaining at 0.5 h, 1 µM [3]: 95%
inhibition at 20 min, 10 µM [4]: < 50%
inhibition at 10 µM [5]: < 50%
inhibition at 10 µM [6]: < 50%
AUC(0-t) at 24 h [7]: 1.25 µg·h/mL
IC50 [8]: 1.07 µM
IC50 [9]: 5.4 µM
IC50 [10]: > 30 µM
IC50 [11]: > 30 µM
IC50 [12]: > 30 µM
IC50 [13]: 17.1 µM
IC50 [14]: > 30 µM
IC50 [15]: > 30 µM
SMILES: CC(c1cc2cc(-c3cnn(C)c3)cnc2cc1F)n1nnc2ncc(-c3cnn(CCO)c3)nc21 (stereo in doubt; 14)
Activity [16]: Non-Toxic
